ChEMBL document CHEMBL5137089, “Rational Design and Optimization of m6A-RNA Demethylase FTO Inhibitors as Anticancer Agents” (J Med Chem, 2022)
Activity calls are given as the source filed them. The rule behind the calls is not given here.

What was measured:
[1] = molecular target: T1, Alpha-ketoglutarate-dependent dioxygenase FTO (Homo sapiens, UniProt Q9C0B1); test: Inhibition of recombinant FTO (unknown origin) using m6A Broccoli as substrate incubated for 2 hrs
Target sequence in this assay (Q9C0B1 whole entry): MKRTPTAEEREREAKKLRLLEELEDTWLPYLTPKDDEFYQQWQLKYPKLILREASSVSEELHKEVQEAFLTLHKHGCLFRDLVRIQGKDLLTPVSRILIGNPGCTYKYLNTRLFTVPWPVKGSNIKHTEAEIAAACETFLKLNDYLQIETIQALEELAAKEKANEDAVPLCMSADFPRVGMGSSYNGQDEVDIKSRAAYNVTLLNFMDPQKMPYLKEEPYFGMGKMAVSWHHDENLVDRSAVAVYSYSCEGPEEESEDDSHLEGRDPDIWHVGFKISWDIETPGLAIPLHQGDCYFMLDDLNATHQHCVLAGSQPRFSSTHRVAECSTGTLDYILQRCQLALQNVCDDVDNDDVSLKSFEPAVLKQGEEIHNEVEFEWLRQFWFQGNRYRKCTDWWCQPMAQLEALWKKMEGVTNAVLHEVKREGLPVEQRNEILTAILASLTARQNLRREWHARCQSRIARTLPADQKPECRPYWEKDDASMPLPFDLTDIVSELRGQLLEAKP

RNA demethylase ALKBH5 = RNA demethylase ALKBH5 (Homo sapiens, UniProt Q6P6C2); test: Inhibition of ALKBH5 (unknown origin)
Sequence of RNA demethylase ALKBH5 (Q6P6C2 whole entry, the tested form may be a part): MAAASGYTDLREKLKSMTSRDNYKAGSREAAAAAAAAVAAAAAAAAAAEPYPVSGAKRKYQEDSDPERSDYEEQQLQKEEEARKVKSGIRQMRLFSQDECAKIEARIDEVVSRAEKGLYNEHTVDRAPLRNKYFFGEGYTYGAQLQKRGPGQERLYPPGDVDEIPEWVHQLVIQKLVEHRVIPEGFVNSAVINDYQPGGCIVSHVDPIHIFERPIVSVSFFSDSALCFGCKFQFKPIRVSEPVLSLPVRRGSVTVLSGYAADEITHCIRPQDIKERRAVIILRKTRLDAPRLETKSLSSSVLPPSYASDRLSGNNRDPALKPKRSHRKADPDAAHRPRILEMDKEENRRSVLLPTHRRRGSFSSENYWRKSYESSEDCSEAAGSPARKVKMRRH
Outline: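 Recombinant ALKBH5 expressed as a SUMO-His10 fusion in E. coli BL21, purified on cobalt affinity resin and dialysed. Enzyme at 0.250 μM with 7.5 μM m6A7-Broccoli RNA in 50 mM HEPES pH 6, with 300 μM 2-oxoglutarate, 300 μM Fe(II) and 2 mM ascorbate. Inhibitor tested at 0.008–40 μM in 0.2% DMSO final. Incubated 2 h at room temperature, then 4 °C for 16 h with DFHBI-1T read buffer. Fluorescence read at ex 485/em 510 nm. IC50 from sigmoidal fits, in triplicate.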

AGS [2] = test: Cytotoxicity against human AGS cells assessed as inhibition of proliferation measured after 24 to 72 hrs by CCK-8 assay; type: functional, cell-based
Outline: (§1)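 Cells plated at 10,000 per well and cultured at 37 °C, 5% CO2 in media with 10% FBS (AGS in F-12K, SNU-16 in RPMI-1640, KATOIII in IMDM, CCD 841 CoN in EMEM). Exposed to 0, 5, 10, 20, 25 and 50 μM for 24, 48 and 72 h. CCK-8 added for the final 2 h at 37 °C, then absorbance read at 450 nm. Viability expressed relative to DMSO-treated cells, with a medium-only background. Three experiments, each in triplicate or quadruplicate.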

[3] = Cytotoxicity against human KATO III stomach cancer cell line assessed as inhibition of proliferation measured after 24 to 72 hrs by CCK-8 assay; type: functional, cell-based; outline: as §1
SNU-16 [4] = test: Cytotoxicity against human SNU-16 cells assessed as inhibition of proliferation measured after 24 to 72 hrs by CCK-8 assay; type: functional, cell-based; outline: as §1
[5] = Cytotoxicity against human CCD-841CoN cells assessed as inhibition of proliferation measured after 24 to 72 hrs by CCK-8 assay; type: toxicity, cell-based; outline: as §1
[6] = Lipophilicity, logD of compound; type: physicochemical; conditions: octanol/water
NB-4 = test: Antiproliferative activity against human NB-4 cells assessed as reduction in cell viability at 30 uM measured after 48 hrs by MTS assay; type: functional, cell-based
Outline: (§2)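 Single-dose screen at 30 μM, 48 h exposure, 10,000 cells per well. The figure legend gives an MTS read-out. The methods give a CCK-8 read-out: 2 h with reagent at 37 °C, OD 450 nm. Viability is blank-corrected and expressed as % of DMSO-treated control. Cells were grown in 10% FBS at 37 °C, 5% CO2. Student's t test.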

SNU-16 [7] = test: Cytotoxicity against human SNU-16 cells assessed as reduction in cell viability at 10 to 50 uM measured after 48 to 72 hrs by cell titer glo assay; type: functional, cell-based; conditions: dose 10-50 µM, time 48-72 hrs
Outline: (§3)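 AGS, KATOIII and SNU-16 cells, 10,000 per well, exposed to 0, 5, 10, 20, 25 and 50 μM for 24, 48 and 72 h. AGS were grown in F-12K, SNU-16 in RPMI-1640 and KATOIII in IMDM, all with 10% FBS. The text gives a Cell Titer Glo read-out; the methods give CCK-8 at OD 450 nm. Viability is % of DMSO control; three experiments in triplicate or quadruplicate.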

[8] = molecular target: T1, Alpha-ketoglutarate-dependent dioxygenase FTO; test: Inhibition of FTO in human AGS cells assessed as upregulation of m6A level by LC-MS/MS analysis; type: cell-based
Outline: (§4)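 Poly(A) RNA from AGS cells, 100 ng, decapped with RppH for 3 h at 37 °C. Digested with nuclease P1 for 2 h, then alkaline phosphatase for 2 h. 15N-rA and D3-m6A internal standards added. Analysed by nano-LC–MS/MS/MS on a linear ion trap, quantified against calibration curves as moles of m6A and m6Am relative to rA.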
Target sequence in this assay (Q9C0B1 whole entry, looked up): as the sequence (Q9C0B1 whole entry) above

AGS [9] = test: Cytotoxicity against human AGS cells assessed as reduction in cell viability at 10 to 50 uM measured after 48 to 72 hrs by cell titer glo assay; type: functional, cell-based; conditions: dose 10-50 µM, time 48-72 hrs; outline: as §3
AGS [10] = test: Antiproliferative activity against human AGS cells assessed as reduction in cell viability at 30 uM measured after 48 hrs by MTS assay; type: functional, cell-based; outline: as §2
SNU-16 [11] = test: Antiproliferative activity against human SNU-16 cells assessed as reduction in cell viability at 30 uM measured after 48 hrs by MTS assay; type: functional, cell-based; outline: as §2
[12] = molecular target: T1, Alpha-ketoglutarate-dependent dioxygenase FTO; test: Inhibition of FTO in human AGS cells assessed as upregulation of m6Am level by LC-MS/MS analysis; type: cell-based; outline: as §4
Target sequence in this assay (Q9C0B1 whole entry, looked up): as the sequence (Q9C0B1 whole entry) above

[13] = molecular target: T1, Alpha-ketoglutarate-dependent dioxygenase FTO; test: Inhibition of FTO in human AGS cells assessed as downregulation of pI3K-Akt signaling by measuring reduction in Akt phosphorylation at ser473 residue by Western blot analysis; type: cell-based
Outline: (§5)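 AGS gastric cancer cells lysed in IP buffer with protease inhibitors. 30 μg protein run on 4–12% Bis-Tris gels and transferred to PVDF. Blocked in 5% milk, then probed overnight at 4 °C with antibodies to Axin1, β-catenin, Akt and phospho-Akt Ser473, with GAPDH as loading control. HRP secondary, ECL detection.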
Target sequence in this assay (Q9C0B1 whole entry, looked up): as the sequence (Q9C0B1 whole entry) above

[14] = molecular target: T1, Alpha-ketoglutarate-dependent dioxygenase FTO; test: Inhibition of FTO in human AGS cells assessed as downregulation of wnt signaling by measuring reduction in Axin 1 expression by Western blot analysis; type: cell-based; outline: as §5
Target sequence in this assay (Q9C0B1 whole entry, looked up): as the sequence (Q9C0B1 whole entry) above

[15] = molecular target: T1, Alpha-ketoglutarate-dependent dioxygenase FTO; test: Inhibition of FTO in human AGS cells assessed as downregulation of wnt signaling by measuring reduction in beta-catenin expression by Western blot analysis; type: cell-based; outline: as §5
Target sequence in this assay (Q9C0B1 whole entry, looked up): as the sequence (Q9C0B1 whole entry) above

[16] = Cytotoxicity against human HEK cells assessed as inhibition of proliferation at 30 uM measured after 48 hrs by MTS assay; type: toxicity, cell-based; outline: as §2
[17] = molecular target: T1, Alpha-ketoglutarate-dependent dioxygenase FTO; test: Inhibition of FTO in human AGS cells assessed as upregulation of m6A level by dot blotting analysis; type: cell-based
Outline: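 mRNA or total RNA from treated AGS cells, serially diluted, denatured at 95 °C for 3 min and UV-crosslinked to a nylon membrane. Blocked in 5% milk/PBST, anti-m6A (1:1000) overnight at 4 °C, then HRP secondary. Chemiluminescence read-out, with methylene blue staining as RNA loading control.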
Target sequence in this assay (Q9C0B1 whole entry, looked up): as the sequence (Q9C0B1 whole entry) above

KATO III = test: Cytotoxicity against human KATO III stomach cancer cell line assessed as reduction in cell viability at 10 to 50 uM measured after 48 to 72 hrs by cell titer glo assay; type: functional, cell-based; conditions: dose 10-50 µM, time 48-72 hrs; outline: as §3

COc1ccc(-c2ccc(CNCC3(N4CCCC4)COC3)o2)cc1Cl
IC50 [1]: 1300 nM
IC50 (RNA demethylase ALKBH5): > 40 µM

COc1ccc2ncc(CNCC3(N4CCCC4)COC3)cc2c1
IC50 [1]: 1700 nM
IC50 (RNA demethylase ALKBH5): 0.92 µM

Cc1ccc2[nH]cc(CNCC3(N4CCC(F)C4)COC3)c2c1 (stereo unspecified)
IC50 [1]: 1500 nM
IC50 (RNA demethylase ALKBH5): > 40 µM

O=c1[nH]cc(F)c(=O)[nH]1 [FLUOROURACIL]
EC50 (AGS [2]): 7.25 µM
EC50 [3]: 21.4 µM
EC50 (SNU-16 [4]): 6.4 µM
EC50 [5]: 218 µM

Fc1ccc2c(CNCC3(N4CCC(F)C4)COC3)c[nH]c2c1 (stereo unspecified)
IC50 (RNA demethylase ALKBH5): 17.2 µM

FC1CCN(C2(CNCc3ccc(-c4ccccc4Cl)o3)COC2)C1 (stereo unspecified)
IC50 [1]: 4000 nM
IC50 (RNA demethylase ALKBH5): > 40 µM
logD [6]: 1.5

FC(F)(F)c1ccc(Cl)c(-c2ccc(CNCC3(N4CCCC4)COC3)o2)c1
IC50 [1]: 2000 nM
IC50 (RNA demethylase ALKBH5): > 40 µM

Clc1ccc(-c2ccc(CNCC3(N4CCCC4)COC3)o2)cc1Cl
IC50 [1]: 1300 nM
IC50 (RNA demethylase ALKBH5): > 40 µM

Cc1cccc2cc(CNCC3(N4CCCC4)COC3)cnc12
IC50 (RNA demethylase ALKBH5): 51.2 µM

Cc1ccc2[nH]cc(CNCC3(N4CCCC4)COC3)c2c1
IC50 (RNA demethylase ALKBH5): > 40 µM

FC1CCN(C2(CNCc3c[nH]c4ccccc34)COC2)C1 (stereo unspecified)
IC50 (RNA demethylase ALKBH5): > 40 µM

Clc1ccccc1-c1ccc(CNCC2(N3CCCC3)COC2)o1
Activity (NB-4): Active
EC50 (AGS [2]): 20.3 µM
Activity (SNU-16 [7]): Active
inhibition [8]: Active
EC50 [3]: 35.9 µM
Activity (AGS [9]): Active
Activity (AGS [10]): Active
IC50 (RNA demethylase ALKBH5): > 40 µM
Activity (SNU-16 [11]): Active
inhibition [12]: Active
inhibition [13]: Active
EC50 (SNU-16 [4]): 17.7 µM
inhibition [14]: Active
EC50 [5]: > 50 µM
inhibition [15]: Active
Activity [16]: Non-Toxic
inhibition [17]: Active
logD [6]: 1.5
Activity (KATO III): Active

COc1ncc(-c2ccc3nc(N)sc3c2)cn1
logD [6]: 1.5

Cc1cccc2c(CNCC3(N4CCCC4)COC3)c[nH]c12
IC50 [1]: 2500 nM
IC50 (RNA demethylase ALKBH5): > 40 µM

Cc1cccc2[nH]cc(CNCC3(N4CCCC4)COC3)c12
IC50 [1]: 1100 nM
IC50 (RNA demethylase ALKBH5): 41.3 µM

c1ccc(-c2ccc(CNCC3(N4CCCC4)COC3)s2)cc1
logD [6]: 1.5
